Measured values from ChEMBL document CHEMBL1126857, “14 beta-[(p-nitrocinnamoyl)amino]morphinones, 14 beta-[(p-nitrocinnamoyl)amino]-7,8-dihydromorphinones, and their codeinone analogues: synthesis and receptor activity” (J Med Chem, 1993).

Target: Mu-type opioid receptor (Bos taurus, UniProt P79350)
Sequence (P79350 whole entry): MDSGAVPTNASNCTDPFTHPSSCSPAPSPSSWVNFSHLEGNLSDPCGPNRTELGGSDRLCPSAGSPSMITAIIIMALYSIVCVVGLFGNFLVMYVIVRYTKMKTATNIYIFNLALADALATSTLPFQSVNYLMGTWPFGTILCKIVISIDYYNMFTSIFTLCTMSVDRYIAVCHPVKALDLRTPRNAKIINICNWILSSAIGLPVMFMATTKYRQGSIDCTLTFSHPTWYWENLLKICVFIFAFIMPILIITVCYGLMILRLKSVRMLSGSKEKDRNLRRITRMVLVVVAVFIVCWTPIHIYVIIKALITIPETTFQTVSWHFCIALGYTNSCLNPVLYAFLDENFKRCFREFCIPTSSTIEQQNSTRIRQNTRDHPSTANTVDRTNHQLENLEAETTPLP
Test: Binding affinity against mu opioid receptor from calf frontal cortex.
In short: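 Calf frontal cortex membranes (10 mg wet weight), prewashed and preincubated 15 min at 37 °C, in 50 mM Tris-HCl pH 7.5 with 10 mM MgSO4 and 0.5 mM EDTA. Competition against 0.8 nM [3H]DAMGO at eight ligand concentrations, 30 min at 37 °C, in triplicate. Nonspecific binding with 1 μM naloxone. Filtration, then scintillation counting; IC50 taken.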
For `COc1ccc2c3c1O[C@H]1C(=O)C=C[C@@]4(NC(=O)/C=C/c5ccc([N+](=O)[O-])cc5)C(C2)N(CC2CC2)CCC314` (some centres not stated), the IC50 was 1.45 nM. In the case of `COc1ccc2c3c1O[C@@]1(C)C(=O)C=C[C@@]4(NC(=O)/C=C/c5ccc([N+](=O)[O-])cc5)C(C2)N(CC2CC2)CCC314` (some centres not stated), the IC50 is reported as 36.8 nM. In the case of `O=C(/C=C/c1ccc([N+](=O)[O-])cc1)N[C@@]12CCC(=O)[C@@H]3Oc4c(O)ccc5c4[C@@]31CCN(CC1CC1)[C@@H]2C5`, the IC50 is reported as 0.87 nM. For `COc1ccc2c3c1O[C@H]1C(=O)C=C[C@@]4(NC(=O)/C=C/c5ccc([N+](=O)[O-])cc5)C(C2)N(C)CCC314` (some centres not stated), the IC50 was 1.01 nM. Compound `COc1ccc2c3c1O[C@@]1(C)C(=O)C=C[C@@]4(NC(=O)/C=C/c5ccc([N+](=O)[O-])cc5)C(C2)N(C)CCC314` (some centres not stated) has an IC50 of 36.2 nM. In the case of `CN1CC[C@]23c4c5ccc(O)c4O[C@H]2C(=O)CC[C@@]3(NC(=O)/C=C/c2ccc([N+](=O)[O-])cc2)[C@H]1C5`, the IC50 is reported as 0.28 nM. `COc1ccc2c3c1O[C@@]1(C)C(=O)CC[C@@]4(NC(=O)/C=C/c5ccc([N+](=O)[O-])cc5)C(C2)N(CC2CC2)CCC314` (some centres not stated) gave an IC50 of 32 nM. For `C[C@@]12Oc3c(O)ccc4c3C13CCN(CC1CC1)C(C4)[C@]3(NC(=O)/C=C/c1ccc([N+](=O)[O-])cc1)C=CC2=O` (some centres not stated), the IC50 was 1.88 nM. In the case of `C[C@@]12Oc3c(O)ccc4c3C13CCN(CC1CC1)C(C4)[C@]3(NC(=O)/C=C/c1ccc([N+](=O)[O-])cc1)CCC2=O` (some centres not stated), the IC50 is reported as 0.52 nM. With `CN1CCC23c4c5ccc(O)c4O[C@H]2C(=O)C=C[C@@]3(NC(=O)/C=C/c2ccc([N+](=O)[O-])cc2)C1C5` (some centres not stated) the IC50 was 1.45 nM. `O=C(/C=C/c1ccc([N+](=O)[O-])cc1)N[C@@]12C=CC(=O)[C@@H]3Oc4c(O)ccc5c4C31CCN(CC1CC1)C2C5` (some centres not stated) showed an IC50 of 7.8 nM. `C[C@@]12Oc3c(O)ccc4c3C13CCN(CC1CC1)C(C4)[C@]3(NC(=O)CCc1ccc([N+](=O)[O-])cc1)CCC2=O` (some centres not stated) gave an IC50 of 24 nM. `COc1ccc2c3c1O[C@H]1C(=O)CC[C@@]4(NC(=O)/C=C/c5ccc([N+](=O)[O-])cc5)C(C2)N(C)CCC314` (some centres not stated) gave an IC50 of 0.44 nM. Compound `COc1ccc2c3c1O[C@@]1(C)C(=O)CC[C@@]4(NC(=O)/C=C/c5ccc([N+](=O)[O-])cc5)C(C2)N(C)CCC314` (some centres not stated) has an IC50 of 104 nM. For `CN1CCC23c4c5ccc(O)c4O[C@@]2(C)C(=O)C=C[C@@]3(NC(=O)/C=C/c2ccc([N+](=O)[O-])cc2)C1C5` (some centres not stated), the IC50 was 0.8 nM.

Target: not listed separately
Test: Tested for its binding effect on [3H]- DAMGO in bovine striatal membrane at 20 nM
Format: functional, cell membranes, Bos taurus, Striatum
In short: (§1)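 Bovine striatal membranes (10 mg protein) pretreated 60 min at 25 °C with or without 20 nM ligand in 50 mM Tris-HCl pH 7.5, then washed by centrifugation five times. [3H]DAMGO saturation, 0.05–6.4 nM, 60 min at 25 °C, then filtration. Nonspecific binding with 10 μM naloxone; Bradford protein. Kd/Bmax by nonlinear regression; triplicate, three experiments.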
Work on `C[C@@]12Oc3c(O)ccc4c3C13CCN(CC1CC1)C(C4)[C@]3(NC(=O)/C=C/c1ccc([N+](=O)[O-])cc1)CCC2=O` (some centres not stated) yielded a Kd of 0.82 nM.

Test system: not listed separately
Test: Bmax value expressed in (f mol bound)/mg of protein
In short: as §1
Compound `C[C@@]12Oc3c(O)ccc4c3C13CCN(CC1CC1)C(C4)[C@]3(NC(=O)/C=C/c1ccc([N+](=O)[O-])cc1)CCC2=O` (some centres not stated) has a Bmax (fM bound (mg of protein)-1) of 100.
